Results reported in ChEMBL document CHEMBL2176870 (J Med Chem, 2012).
Converted amounts (≈) assume the structure as drawn.

Key:
Staphylococcus aureus = assay: Antibacterial activity against Staphylococcus aureus CIP54.146 after 18 hrs by broth microdilution method; format: functional; settings: CIP54.146, 18 h
In short: (§1)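 CLSI broth microdilution with serial 2-fold dilutions from 0.06 to 64 μg/mL. Cation-adjusted Mueller–Hinton broth, inoculum 5 × 10^5 CFU/mL, incubated at 35 °C for 18 h. MIC taken as the lowest concentration with no visible growth.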

Streptococcus pneumoniae = assay: Antibacterial activity against Streptococcus pneumoniae D39 after 18 hrs by broth microdilution method; format: functional; settings: D39, 18 h
In short: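 CLSI broth microdilution with 2-fold dilutions from 0.06 to 64 μg/mL. Cation-adjusted Mueller–Hinton broth with 2.5% lysed horse blood, inoculum 5 × 10^5 CFU/mL, grown at 35 °C for 18 h in 5% CO2. MIC is the lowest concentration showing no visible growth.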

Escherichia coli = assay: Antibacterial activity against Escherichia coli C7 after 18 hrs by broth microdilution method; format: functional; settings: C7, 18 h
[1] = target: T1, Enoyl-[acyl-carrier-protein] reductase [NADH] FabI (Escherichia coli K-12, UniProt P0AEK4); assay: Inhibition of Escherichia coli FabI using crotonoyl-CoA as substrate preincubated for 90 mins
T1 sequence (P0AEK4 whole entry): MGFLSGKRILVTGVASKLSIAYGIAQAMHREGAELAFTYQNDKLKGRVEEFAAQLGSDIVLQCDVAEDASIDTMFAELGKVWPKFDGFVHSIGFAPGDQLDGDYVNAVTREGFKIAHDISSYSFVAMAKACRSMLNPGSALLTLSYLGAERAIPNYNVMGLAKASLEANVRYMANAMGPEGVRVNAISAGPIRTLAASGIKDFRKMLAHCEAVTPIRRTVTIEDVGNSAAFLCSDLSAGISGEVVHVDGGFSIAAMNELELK
In short: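 Recombinant C-terminal 6-His-tagged E. coli FabI (40 nM) in 50 mM Hepes pH 7.5, 100 μM DTT, 0.006% Triton X-100. Enzyme preincubated with 20 μM NADH, 10 μM NAD+ and inhibitor in DMSO for 90 min at room temperature. Reaction started with 50 μM crotonoyl-CoA. 6–10 concentrations; IC50 by Langmuir fit.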

Enterococcus faecalis = assay: Antibacterial activity against Enterococcus faecalis ATCC 29212 after 18 hrs by broth microdilution method; format: functional; settings: ATCC 29212, 18 h; in short: as §1
[2] = Cytotoxicity against human HepG2 cells; format: cell-based; settings: read-out: ED50 (the source's name)
[3] = target: T2, Enoyl-[acyl-carrier-protein] reductase [NADPH] FabI (Staphylococcus aureus, UniProt Q6GI75); assay: Inhibition of Staphylococcus aureus recombinant FabI using trans-2-octenoyl N-acetylcysteamine thioester as substrate preincubated for 60 mins
T2 sequence (Q6GI75 whole entry): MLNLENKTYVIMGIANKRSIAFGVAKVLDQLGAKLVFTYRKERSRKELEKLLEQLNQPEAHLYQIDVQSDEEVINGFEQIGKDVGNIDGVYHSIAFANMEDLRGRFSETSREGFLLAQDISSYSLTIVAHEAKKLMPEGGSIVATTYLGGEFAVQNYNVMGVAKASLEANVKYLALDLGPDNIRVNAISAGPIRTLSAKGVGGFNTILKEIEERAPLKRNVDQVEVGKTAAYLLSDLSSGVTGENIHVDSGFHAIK
In short: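 Recombinant S. aureus FabI (2 nM) in 50 mM ADA pH 6.5, 1 mM DTT, 0.006% Triton X-100, 50 mM NaCl. Preincubated 60 min at room temperature with 40 μM NADPH, 10 μM NADP+ and inhibitor in DMSO. Reaction started with 100 μM t-o-NAC. Inhibition versus untreated samples; IC50 by Langmuir fit.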

SMILES | MIC (Staphylococcus aureus) [µg/mL] | MIC (Streptococcus pneumoniae) [µg/mL] | MIC (Escherichia coli) [µg/mL] | IC50 [1] [nM] | MIC (Enterococcus faecalis) [µg/mL] | CC50 [2] [µg/mL] | IC50 [3] [nM]
COCc1ccc(Oc2cccc(F)n2)c(O)c1 | 4 (≈ 16 µM) | > 32 | 16 (≈ 64.2 µM) | 14000 | > 32 | – | –
CCc1ccc(Oc2ccc(S(C)(=O)=O)cc2)c(O)c1 | 0.25 (≈ 0.855 µM) | > 32 | 16 (≈ 54.7 µM) | 810 | > 32 | – | –
CCc1ccc(Oc2ccccc2N)c(O)c1 | 0.25 (≈ 1.09 µM) | > 32 | 4 (≈ 17.4 µM) | 160 | > 32 | – | –
CCCc1ccc(Oc2cccc(NC(C)=O)c2)c(O)c1 | 16 (≈ 56.1 µM) | > 32 | > 32 | 44000 | > 32 | – | –
Oc1cc(Cn2ccnc2)ccc1Oc1cccc(F)n1 | 16 (≈ 56.1 µM) | > 32 | > 32 | 56000 | > 32 | – | –
CCc1cc(O)c(Oc2ccc(C(=O)NC)cc2F)cc1F | 1 (≈ 3.25 µM) | > 32 | 8 (≈ 26 µM) | – | > 32 | > 32 | 82
CCc1ccc(Oc2cc(C)ccc2N)c(O)c1 | 1 (≈ 4.11 µM) | 16 (≈ 65.8 µM) | 16 (≈ 65.8 µM) | 42000 | > 32 | – | –
Oc1cc(Cl)ccc1Oc1cccc(F)n1 | 0.25 (≈ 1.04 µM) | 64 (≈ 267 µM) | 0.25 (≈ 1.04 µM) | 550 | > 32 | – | –
CCc1ccc(Oc2ccc(C(=O)CCCO)cc2)c(O)c1 | 0.062 (≈ 0.206 µM) | 16 (≈ 53.3 µM) | 4 (≈ 13.3 µM) | – | > 32 | 16 (≈ 53.3 µM) | 48
CCc1ccc(Oc2ccc(N3CC(CNC(C)=O)OC3=O)cc2F)c(O)c1 (centres undefined) | 4 (≈ 10.3 µM) | > 32 | > 32 | 6100 | > 32 | – | –
Oc1cc(Cn2cncn2)ccc1Oc1cccc(F)n1 | 4 (≈ 14 µM) | > 32 | 16 (≈ 55.9 µM) | 5200 | > 32 | – | –
CCc1ccc(Oc2ccc(/C(C)=N/OC)cc2F)c(O)c1 | 1 (≈ 3.3 µM) | 16 (≈ 52.7 µM) | > 32 | 14000 | > 32 | – | –
CCc1ccc(Oc2ccc(S(N)(=O)=O)cc2F)c(O)c1 | 0.25 (≈ 0.803 µM) | > 32 | 1 (≈ 3.21 µM) | 860 | > 32 | – | –
CCCNS(=O)(=O)c1ccc(Oc2ccc(CC)cc2O)c(F)c1 | 0.062 (≈ 0.175 µM) | 16 (≈ 45.3 µM) | 4 (≈ 11.3 µM) | 240 | > 32 | – | –
CCc1ccc(Oc2ccc(S(=O)(=O)NCCO)cc2F)c(O)c1 | 0.25 (≈ 0.703 µM) | > 32 | 16 (≈ 45 µM) | 1200 | > 32 | – | –
CCCc1ccc(Oc2cccc(F)n2)c(O)c1 | 0.25 (≈ 1.01 µM) | 64 (≈ 259 µM) | 4 (≈ 16.2 µM) | – | > 32 | – | –
Cc1ccc(Oc2cccc(F)n2)c(O)c1 | 4 (≈ 18.2 µM) | > 32 | 16 (≈ 73 µM) | 3500 | > 32 | – | –
CCc1cc(O)c(Oc2cccnc2F)cc1F | 0.062 (≈ 0.247 µM) | > 32 | 0.25 (≈ 0.995 µM) | – | > 32 | – | 13
CCc1cc(O)c(Oc2ccc(C#N)cc2F)cc1F | 0.062 (≈ 0.225 µM) | 8 (≈ 29.1 µM) | 1 (≈ 3.63 µM) | – | 32 (≈ 116 µM) | 16 (≈ 58.1 µM) | 31
CCc1cc(O)c(Oc2ccccc2F)cc1F | 0.031 (≈ 0.124 µM) | 32 (≈ 128 µM) | 0.25 (≈ 0.999 µM) | – | 32 (≈ 128 µM) | 16 (≈ 63.9 µM) | 8
CCc1cc(O)c(Oc2ccc(C(=O)O)cc2F)cc1F | 8 (≈ 27.2 µM) | > 32 | > 32 | – | > 32 | > 32 | 180
Oc1cc(Br)ccc1Oc1cccc(F)n1 | 0.25 (≈ 0.88 µM) | 64 (≈ 225 µM) | 1 (≈ 3.52 µM) | 120 | > 32 | – | –
CCCc1ccc(Oc2ccc(OC)cc2)c(O)c1 | 0.25 (≈ 0.968 µM) | > 32 | 4 (≈ 15.5 µM) | 230 | > 32 | – | –
